According to ChEMBL document CHEMBL3046042, “3-(4-Methylfuran-3-yl)propan-1-ol: a white-spotted Stinkbug ( Eysarcoris ventralis ) repellent produced by an endophyte isolated from green foxtail” (2010):

Key:
Assay type in all cases: functional
[1] = test system: Eysarcoris; experiment: Repellent activity against Eysarcoris ventralis assessed as reduction in number of bugs at 0.1 umol measured after 30 min
Procedure, shortened: (§1)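 Two-choice bottle assay. Sample dissolved in acetone, 50 μL applied to filter paper strip (5 × 40 mm); control strip got acetone only. Strips dried, each placed in a glass bottle joined to the apparatus. Twenty E. ventralis adults released, held at 10 °C under light; bugs per bottle counted after 30 min. Repellency calculated by formula; four repeats, average ± standard error.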

[2] = test system: Eysarcoris; experiment: Repellent activity against Eysarcoris ventralis assessed as reduction in number of bugs at 1 umol measured after 30 min; procedure, shortened: as §1
[3] = test system: Eysarcoris; experiment: Repellent activity against Eysarcoris ventralis assessed as reduction in number of bugs at 0.01 umol measured after 30 min; procedure, shortened: as §1
[4] = test system: Eysarcoris; experiment: Repellent activity against Eysarcoris ventralis assessed as reduction in number of bugs at 0.003 umol measured after 30 min; procedure, shortened: as §1

Row | SMILES | Repellency [1] [%] | Repellency [2] [%] | Repellency [3] [%] | Repellency [4] [%]
1 | Cc1cocc1CCCOC(=O)c1ccccc1 | 5.3 | 40.7 |  | 
2 | CCCC(=O)OCCCc1cocc1C | 51.8 | 96.4 | -19.4 | 19.5
3 | CC(=O)OCCCc1cocc1C | 90.2 |  | 7.3 | 10.7
4 | CCC(=O)OCCCc1cocc1C | 58 | 89.3 | 20.5 | 
5 | Cc1cocc1CCCO | 5.7 | 89.3 |  | 
6 | c1ccc2ccccc2c1 [NAPHTHALENE] | 44.6 | 80.4 | 40.7 | 
